RGS4 pot: RGS4 potentiators or activators, primary screen, cell-based, HEK293 M3R inducible RGS4, calcium flux. 0.92% of 310,000 active. B-score at 10 µM. carbachol calcium flux Fluo4; stronger effect = lower value;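 active = B-score of the integrated calcium signal more than 4 SD below the library mean, with starting fluorescence not abnormally high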;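 note: negative B-score means reduced calcium response which marks RGS4 activation or potentiation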
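System – HEK293 FlpIn-TREx cells, stable M3R, doxycycline-inducible RGS4 · Reagent – ECmax carbachol challenge · Times – compound preincubation 20 min at room temperature before agonist · Technique – Fluo4 fluorescence kinetic imaging of calcium · Measure – B score of integrated Fluo4 ratio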
RGS4 block: RGS4 inhibitors, primary screen, cell-based, HEK293 M3R inducible RGS4, calcium flux; Regulator of G-protein signaling 4 (Homo sapiens), P49798; Fluo-4 calcium flux; stronger effect = higher value; triggered by carbachol at its EC20; B-score at 10 µM; 0.45% of 310,000 active; AID 463165, 2010;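 active = B-score, a plate-corrected calcium signal, over three deviations above library mean, with baseline fluorescence within five deviations of library mean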;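 note: RGS4 expression induced by doxycycline in cells with stable M3 receptor; B-score is computed from the integrated fluorescence ratio over baseline after carbachol; higher B-score means a larger calcium signal and so more RGS4 inhibition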
Target sequence (P49798 whole entry, looked up): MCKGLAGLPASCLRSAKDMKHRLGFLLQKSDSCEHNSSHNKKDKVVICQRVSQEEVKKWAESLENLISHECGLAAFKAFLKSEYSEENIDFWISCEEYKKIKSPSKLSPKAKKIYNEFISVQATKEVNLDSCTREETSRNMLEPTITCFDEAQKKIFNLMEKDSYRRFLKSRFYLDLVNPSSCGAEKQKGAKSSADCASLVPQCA
MrgX1 agonist: agonists of human MrgX1 receptor, primary screen, HEK293 cells, Fluo-4 calcium flux; Mas-related G-protein coupled receptor member X1 (Homo sapiens), Q96LB2; Fluo-4 calcium fluorescence, agonist mode; stronger effect = higher value; B-score at 10 µM; 0.44% of 310,000 active;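 active = calcium response B-score plate-corrected fluorescence ratio at least 3 library SD, with starting fluorescence B-score inside 5 SD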
Target sequence (Q96LB2 whole entry, looked up): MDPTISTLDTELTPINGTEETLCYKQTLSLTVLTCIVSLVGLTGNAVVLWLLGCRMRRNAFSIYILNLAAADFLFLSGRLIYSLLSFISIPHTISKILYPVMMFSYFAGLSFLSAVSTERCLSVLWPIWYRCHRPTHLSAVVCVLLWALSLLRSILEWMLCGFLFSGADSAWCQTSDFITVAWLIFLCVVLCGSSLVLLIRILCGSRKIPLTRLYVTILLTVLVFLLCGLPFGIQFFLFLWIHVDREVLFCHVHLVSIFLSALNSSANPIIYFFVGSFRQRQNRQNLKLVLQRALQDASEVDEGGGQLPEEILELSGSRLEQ
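Test system: Stable human MrgX1 HEK293 cell line | Schedule: Overnight plating before 1 h dye loading | Read-out basis: Baseline-normalised fluorescence change ratio, B-scored | Detection: Kinetic calcium dye fluorescence, Fluo-4 NW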
MrgX1 allo act: positive allosteric modulators of MrgX1, primary screen, HEK293 cells, Fluo-4 calcium flux. B-score at 10 µM. 0.63% of 310,000 active. Mas-related G-protein coupled receptor member X1 (Homo sapiens), Q96LB2. FDSS; stronger effect = higher value;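 active = plate-corrected calcium response at least 3 library SD above typical, normal starting fluorescence, not activating the receptor alone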;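 note: compound read alongside a low EC10 to EC30 dose of BAM8-22 agonist; peak minus trough fluorescence over baseline measured at the second addition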
MrgX1 antag: antagonists of human MrgX1 receptor, primary screen, HEK293 cells, Fluo-4 calcium flux. BAM8-22 antagonism; stronger effect = lower value. Mas-related G-protein coupled receptor member X1 (Homo sapiens), Q96LB2. 1.3% of 310,000 active. AID 588676, 2011. B-score at 10 µM;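 active = calcium-response B-score plate-corrected more than 3 library SD below zero, starting fluorescence within 5 deviations, no agonist response on first addition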;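 note: peak minus trough fluorescence over baseline after final BAM8-22 challenge near maximal dose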
MrgX1 antag conf: MrgX1 receptor antagonists, duplicate retest, confirmation, HEK293 cells, Fluo-4 calcium flux | shares compounds with MrgX1 antag | BAM8-22 calcium flux; stronger effect = lower value | remaining BAM8-22 calcium response % of control (stronger effect = lower value), % at 10 µM | 19% of 2,300 active | AID 602420, 2012;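 active = remaining agonist calcium response no higher than 100% minus 3 SD of agonist-only control wells, with starting fluorescence near control levels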;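 note: agonist BAM8-22 given at a near maximal EC90 to ECmax level; peak minus minimum fluorescence divided by baseline after agonist addition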
HEK293 Ca flux: nonspecific calcium signal in parental HEK293, confirmation, counter-screen for MrgX1 antagonist project, parental HEK293 cells, Fluo-4 calcium flux. Fluo-4 calcium fluorescence, FDSS. shares compounds with MrgX1 antag. fluorescence ratio F(max-min)/F0 at 10 µM. AID 624111, 2012. 2% of 4,000 active;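 active = duplicate-averaged calcium fluorescence ratio at least three times the standard deviation of buffer wells, a nonspecific response in parental cells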
HEK293 Ca counter: calcium response in parental HEK293 cells, primary screen, counter-screen for MrgX1 allosteric activator project, cell-based, Fluo-4 calcium flux, duplicate; shares compounds with MrgX1 antag; Fluo-4 fluorescence ratio; stronger effect = higher value; fluorescence ratio F(max-min)/F0 at 10 µM; 0.4% of 4,000 active;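 active = calcium fluorescence ratio, averaged over duplicates, at least 3 SD of the buffer-well ratio, meaning a nonspecific response in receptor-free cells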;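 note: untransfected parental HEK293 lacking MrgX1 used as counterscreen for MrgX1 allosteric activators; fluorescence change taken during the second addition on a kinetic imager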
HEK293 Ca cntr2: calcium response in parental HEK293 cells, primary screen, counter-screen for MrgX1 agonist project, cell-based, Fluo-4 calcium flux, duplicate, agonist mode; shares compounds with MrgX1 antag; fluorescence ratio F(max-min)/F0 at 10 µM; 8.7% of 4,000 active; Fluo-4 calcium fluorescence (FDSS); stronger effect = higher value;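 active = calcium fluorescence ratio at least three times the spread of buffer wells, meaning a non-specific response in parental cells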
* = called active by the depositor; i = inactive; . = not tested or not shown; ! = not active in a repeat. In the library only some 3.5% were active in any assay of this set; here they are far more common.

SMILES	RGS4 pot	RGS4 block	MrgX1 agonist	MrgX1 allo act	MrgX1 antag	MrgX1 antag conf	HEK293 Ca flux	HEK293 Ca counter	HEK293 Ca cntr2
NNC(=O)c1csc(COc2cc(Cl)cc(Cl)c2)n1	i	i	i	i	i	.	.	.	.
CCCCNC(=S)N(CCCO)Cc1cc2cc3c(cc2[nH]c1=O)OCCO3	i	i	i	i	i	.	.	.	.
C=CCN1C(=O)/C(=C/c2ccc(OCC(=O)O)cc2)S/C1=N/c1nccs1	i	i	i	i	i	.	.	.	.
O=C(c1cc(-c2ccc(F)cc2)on1)N1CCCCCC1	i	i	i	i	i	.	.	.	.
CCOC(=O)c1c(NC(=O)CC2SC(N)=NC2=O)sc2c1CCC(C)C2 (centres undefined)	i	i	i	i	i	.	.	.	.
CCn1ncc(/C=N\NC(=O)Cc2ccc([N+](=O)[O-])cc2)c1C	i	i	i	i	i	.	.	.	.
C=CCNc1nc(C(=O)OCC(=O)Nc2ccc(S(N)(=O)=O)cc2)cs1	i	i	i	i	i	.	.	.	.
Cc1cc(C)nc(NS(=O)(=O)c2ccc(N)cc2)n1	i	i	i	i	-4.7*!	i	i	i	i
COc1ccc(/C=N\NC(=O)c2ccccc2)cc1COc1ccccc1	i	i	i	i	i	.	.	.	.
Nc1nnc(SCC(=O)Nc2ccc(N3CCOCC3)cc2)s1	i	i	i	i	i	.	.	.	.
CC(C)OC(=O)CSc1nc(-c2ccc(F)cc2)nc2ccc(F)cc12	i	i	i	i	-10*	i	i	i	i
Cc1ccc2c(c1)/C(=N/OC(=O)c1ccc(F)cc1)CCS2	i	i	i	i	i	.	.	.	.
Cc1ccc(S(=O)(=O)NCCC(=O)NCc2ccco2)cc1	i	i	i	i	-4.6*	i	i	i	i
Nc1nc(Cl)cc(NCCc2ccc(O)cc2)n1	i	i	i	i	-5.8*	i	i	i	i
Cc1cc(CNC(=O)COc2ccc([N+](=O)[O-])cc2)c2ccccc2n1	i	i	i	i	i	.	.	.	.
CC(=O)c1ccccc1OC(=O)CCN1C(=O)C2C3C=CC(C4CC34)C2C1=O (centres undefined)	i	i	i	i	-4.5*	i	i	i	i
CCCOc1ccc(CNC(=S)Nc2ccccc2)cc1Cl	i	i	i	i	-6.7*	77%*	i	i	i
O=C(Nc1cccnc1)c1cccc(S(=O)(=O)N2CCCCC2)c1	i	i	i	i	-6.4*	i	i	i	i
CN1CCN(c2ccc(Cl)cc2NS(=O)(=O)c2ccccc2Cl)CC1	i	i	i	i	-5.3*	81%*	i	i	i
CCC(C)Sc1nc2c(cnn2-c2ccccc2)c(=O)[nH]1 (centres undefined)	i	i	i	i	-4.9*	i	i	i	i
Cc1c(Cl)ccc2c(C(N)=O)cc(-c3ccccn3)nc12	i	i	i	i	i	.	.	.	.
CSC1=NCCN1S(=O)(=O)c1ccc(NC(C)=O)cc1	i	i	i	i	i	.	.	.	.
N#Cc1ccc(-c2cccnc2)nc1SCc1ccc(Cl)c(Cl)c1	i	i	.	.	.	.	.	.	.
Cc1ccccc1OCC(=O)NS(=O)(=O)c1ccc(Cl)cc1	i	i	i	i	-9.2*	83%*	i	i	i
Cc1ccc(C(CNS(=O)(=O)c2ccccc2)N2CCN(C)CC2)cc1 (centres undefined)	i	i	i	i	-8.1*	i	i	i	i
SMILES	RGS4 pot	RGS4 block	MrgX1 agonist	MrgX1 allo act	MrgX1 antag	MrgX1 antag conf	HEK293 Ca flux	HEK293 Ca counter	HEK293 Ca cntr2
CSc1ncccc1C(=O)Nc1cccc(C)n1	i	i	i	i	i	.	.	.	.
Cc1ccc(S(=O)(=O)NCC(c2ccco2)N2CCc3ccccc3C2)cc1 (centres undefined)	i	i	i	i	-5.1*	i	i	i	i
CCOCCCNc1ncnc2c1[nH]c1ccccc12	i	i	i	i	i	.	.	.	.
Cc1nn(C)c(C)c1S(=O)(=O)NC1CCCC1	i	i	i	i	i	.	.	.	.
CC(C)(C)C(=O)Nc1sc2c(c1C#N)CCN(Cc1ccccc1)C2	i	i	i	i	-5.1*	i	i	i	i
Cc1ccsc1C(=O)N1CCN(c2ncc(C(F)(F)F)cc2Cl)CC1	i	i	i	i	i	.	.	.	.
Cc1nc2ccc(N)cc2s1	i	i	i	i	-5.6*	i	i	i	i
COC(=O)CNC(c1ccccc1Cl)c1cc(Br)ccc1NS(=O)(=O)c1ccc(C)cc1 (centres undefined)	i	i	i	i	i	.	.	.	.
O=C(O)c1ccc(N2CCCCC2)cc1	i	i	i	i	-6.4*	i	i	i	i
COCCn1nnnc1CN1CCN(C(=O)c2ccco2)CC1	i	i	i	i	-6.3*	i	i	i	i
CCn1c(=O)c(NC(=O)c2ccccc2)c2n(c1=S)CCCCC2	i	i	i	i	i	.	.	.	.
